Experimental data taken from ChEMBL document CHEMBL4364271, “Unveiling the Importance of Amide Protons in CSP:ComD Interactions in Streptococcus pneumoniae” (ACS Med Chem Lett, 2019).
Calls of active or inactive are those of the source. No cut-off for these calls is given here. Non-standard residues stand in square brackets, D forms with d. Residues, ends and D or L forms follow the SMILES beside them. NMeR = CN[C@@H](CCCNC(=N)N)C(=O)O; NMeF = CN[C@@H](Cc1ccccc1)C(=O)O; NMeI = CC[C@H](C)[C@H](NC)C(=O)O; NMeE = CN[C@@H](CCC(=O)O)C(=O)O; NMeL = CN[C@@H](CC(C)C)C(=O)O; NMeM = CN[C@@H](CCSC)C(=O)O

Legend:
[1] = system: Streptococcus pneumoniae TIGR4; experiment: Agonist activity at ComD2 receptor in Streptococcus pneumoniae TIGR4 harboring pcomX/lacZ reporter gene at 10 uM incubated for 30 mins by ONPG based beta-galactosidase assay relative to native CSP2
Procedure, shortened: (§1)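 Single-dose screen of synthetic peptide at 10 μM in wild-type reporter strains (D39 for ComD1, TIGR4 for ComD2) producing their own CSP and carrying lacZ under the comX promoter. β-gal activity in Miller units normalized to native CSP (CSP1 or CSP2, 100%); DMSO 0%. Triplicates over three separate trials.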

[2] = system: Streptococcus pneumoniae D39; experiment: Agonist activity at ComD1 receptor in Streptococcus pneumoniae D39 harboring pcomX/lacZ reporter gene at 10 uM incubated for 30 mins by ONPG based beta-galactosidase assay relative to native CSP1; procedure, shortened: as §1
[3] = system: Streptococcus pneumoniae D39; experiment: Antagonist activity at ComD1 receptor in Streptococcus pneumoniae D39 harboring pcomX/lacZ reporter gene assessed as inhibiton of CSP1-stimulated maximum signal at 10 uM preincubated for 30 mins followed by 50 nM CSP1 addition by ONPG based beta-galactosidase assay relative to native CSP1
Procedure, shortened: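 Inhibition screen: peptides at 10 μM against CSP1 50 nM (D39, ComD1) or CSP2 250 nM (TIGR4, ComD2), in comX-lacZ reporter strains. β-gal Miller units normalized to CSP alone (100%) and DMSO (0%). Triplicates over three separate trials.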

[4] = Solubility of the compound in ammonium carbonate solution at pH 8; assay type: physicochemical; conditions: buffer
[5] = Agonist activity at ComD2 receptor in Streptococcus pneumoniae TIGR4 harboring pcomX/lacZ reporter gene incubated for 30 mins by ONPG based beta-galactosidase assay
Procedure, shortened: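 Dose-response in wild-type lacZ reporter strains (comX promoter; D39 for ComD1, TIGR4 for ComD2) producing native CSP. Peptides tested over a range of concentrations. β-gal read-out (Miller units) normalized to native CSP. EC50 reported with 95% confidence interval.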

Molecule	Activity [1]	Activity [2]	inhibition [3]	solubility [4]	EC50 [5] [nM]
CC[C@H](C)[C@H](NC(=O)[C@H](CCCNC(=N)N)NC(=O)[C@H](CCSC)NC(=O)[C@@H](N)CCC(=O)O)C(=O)N[C@@H](CO)C(=O)N[C@@H](CCCNC(=N)N)C(=O)N[C@H](C(=O)N[C@H](C(=O)N[C@@H](CC(C)C)C(=O)N[C@@H](CC(=O)O)C(=O)N[C@@H](Cc1ccccc1)C(=O)N[C@@H](CC(C)C)C(=O)N(C)[C@@H](Cc1ccccc1)C(=O)O)[C@@H](C)CC)[C@@H](C)CC (H-EMRISRIILDFL[NMeF]-OH)	> 75%	inactive	inactive	Insoluble	27
CC[C@H](C)[C@H](NC(=O)[C@H](CCCNC(=N)N)NC(=O)[C@H](CCSC)NC(=O)[C@@H](N)CCC(=O)O)C(=O)N[C@@H](CO)C(=O)N[C@@H](CCCNC(=N)N)C(=O)N[C@H](C(=O)N[C@H](C(=O)N[C@@H](CC(C)C)C(=O)N[C@@H](CC(=O)O)C(=O)N[C@@H](Cc1ccccc1)C(=O)N(C)[C@@H](CC(C)C)C(=O)N[C@@H](Cc1ccccc1)C(=O)O)[C@@H](C)CC)[C@@H](C)CC (H-EMRISRIILDF[NMeL]F-OH)	inactive	inactive	inactive	Insoluble	–
CC[C@H](C)[C@H](NC(=O)[C@H](CCCNC(=N)N)NC(=O)[C@H](CCSC)NC(=O)[C@@H](N)CCC(=O)O)C(=O)N[C@@H](CO)C(=O)N[C@@H](CCCNC(=N)N)C(=O)N[C@H](C(=O)N[C@H](C(=O)N[C@@H](CC(C)C)C(=O)N[C@@H](CC(=O)O)C(=O)N(C)[C@@H](Cc1ccccc1)C(=O)N[C@@H](CC(C)C)C(=O)N[C@@H](Cc1ccccc1)C(=O)O)[C@@H](C)CC)[C@@H](C)CC (H-EMRISRIILD[NMeF]LF-OH)	inactive	inactive	inactive	Insoluble	–
CC[C@H](C)[C@H](NC(=O)[C@H](CCCNC(=N)N)NC(=O)[C@H](CCSC)NC(=O)[C@@H](N)CCC(=O)O)C(=O)N[C@@H](CO)C(=O)N[C@@H](CCCNC(=N)N)C(=O)N[C@H](C(=O)N[C@H](C(=O)N(C)[C@@H](CC(C)C)C(=O)N[C@@H](CC(=O)O)C(=O)N[C@@H](Cc1ccccc1)C(=O)N[C@@H](CC(C)C)C(=O)N[C@@H](Cc1ccccc1)C(=O)O)[C@@H](C)CC)[C@@H](C)CC (H-EMRISRII[NMeL]DFLF-OH)	inactive	inactive	inactive	Insoluble	–
CC[C@H](C)[C@H](NC(=O)[C@H](CCCNC(=N)N)NC(=O)[C@H](CCSC)NC(=O)[C@@H](N)CCC(=O)O)C(=O)N[C@@H](CO)C(=O)N[C@@H](CCCNC(=N)N)C(=O)N[C@H](C(=O)N(C)[C@H](C(=O)N[C@@H](CC(C)C)C(=O)N[C@@H](CC(=O)O)C(=O)N[C@@H](Cc1ccccc1)C(=O)N[C@@H](CC(C)C)C(=O)N[C@@H](Cc1ccccc1)C(=O)O)[C@@H](C)CC)[C@@H](C)CC (H-EMRISRI[NMeI]LDFLF-OH)	inactive	inactive	inactive	Insoluble	–
CC[C@H](C)[C@@H](C(=O)N[C@@H](CC(C)C)C(=O)N[C@@H](CCC(N)=O)C(=O)N[C@@H](CCCNC(=N)N)C(=O)O)N(C)C(=O)[C@H](Cc1ccccc1)NC(=O)[C@H](CC(=O)O)NC(=O)[C@H](CCCNC(=N)N)NC(=O)[C@H](Cc1ccccc1)NC(=O)[C@H](Cc1ccccc1)NC(=O)[C@H](CCCCN)NC(=O)[C@H](CO)NC(=O)[C@H](CC(C)C)NC(=O)[C@H](CCCNC(=N)N)NC(=O)[C@H](CCSC)NC(=O)[C@@H](N)CCC(=O)O (H-EMRLSKFFRDF[NMeI]LQR-OH)	inactive	inactive	–	–	–
CC[C@H](C)[C@H](NC(=O)[C@H](Cc1ccccc1)N(C)C(=O)[C@H](CC(=O)O)NC(=O)[C@H](CCCNC(=N)N)NC(=O)[C@H](Cc1ccccc1)NC(=O)[C@H](Cc1ccccc1)NC(=O)[C@H](CCCCN)NC(=O)[C@H](CO)NC(=O)[C@H](CC(C)C)NC(=O)[C@H](CCCNC(=N)N)NC(=O)[C@H](CCSC)NC(=O)[C@@H](N)CCC(=O)O)C(=O)N[C@@H](CC(C)C)C(=O)N[C@@H](CCC(N)=O)C(=O)N[C@@H](CCCNC(=N)N)C(=O)O (H-EMRLSKFFRD[NMeF]ILQR-OH)	> 75%	inactive	–	–	> 1000
CC[C@H](C)[C@H](NC(=O)[C@H](Cc1ccccc1)NC(=O)[C@H](CC(=O)O)NC(=O)[C@H](CCCNC(=N)N)N(C)C(=O)[C@H](Cc1ccccc1)NC(=O)[C@H](Cc1ccccc1)NC(=O)[C@H](CCCCN)NC(=O)[C@H](CO)NC(=O)[C@H](CC(C)C)NC(=O)[C@H](CCCNC(=N)N)NC(=O)[C@H](CCSC)NC(=O)[C@@H](N)CCC(=O)O)C(=O)N[C@@H](CC(C)C)C(=O)N[C@@H](CCC(N)=O)C(=O)N[C@@H](CCCNC(=N)N)C(=O)O (H-EMRLSKFF[NMeR]DFILQR-OH)	inactive	inactive	–	–	–
CC[C@H](C)[C@H](NC(=O)[C@H](CCCNC(=N)N)NC(=O)[C@H](CO)NC(=O)[C@@H](NC(=O)[C@H](CCCNC(=N)N)N(C)C(=O)[C@H](CCSC)NC(=O)[C@@H](N)CCC(=O)O)[C@@H](C)CC)C(=O)N[C@H](C(=O)N[C@@H](CC(C)C)C(=O)N[C@@H](CC(=O)O)C(=O)N[C@@H](Cc1ccccc1)C(=O)N[C@@H](CC(C)C)C(=O)N[C@@H](Cc1ccccc1)C(=O)O)[C@@H](C)CC (H-EM[NMeR]ISRIILDFLF-OH)	inactive	inactive	inactive	Insoluble	–
CC[C@H](C)[C@H](NC(=O)[C@H](Cc1ccccc1)NC(=O)[C@H](CC(=O)O)NC(=O)[C@H](CCCNC(=N)N)NC(=O)[C@H](Cc1ccccc1)NC(=O)[C@H](Cc1ccccc1)NC(=O)[C@H](CCCCN)NC(=O)[C@H](CO)NC(=O)[C@H](CC(C)C)NC(=O)[C@H](CCCNC(=N)N)N(C)C(=O)[C@H](CCSC)NC(=O)[C@@H](N)CCC(=O)O)C(=O)N[C@@H](CC(C)C)C(=O)N[C@@H](CCC(N)=O)C(=O)N[C@@H](CCCNC(=N)N)C(=O)O (H-EM[NMeR]LSKFFRDFILQR-OH)	inactive	inactive	–	–	–
CC[C@H](C)[C@H](NC(=O)[C@H](Cc1ccccc1)NC(=O)[C@H](CC(=O)O)NC(=O)[C@H](CCCNC(=N)N)NC(=O)[C@H](Cc1ccccc1)NC(=O)[C@H](Cc1ccccc1)NC(=O)[C@H](CCCCN)NC(=O)[C@H](CO)NC(=O)[C@H](CC(C)C)NC(=O)[C@H](CCCNC(=N)N)NC(=O)[C@H](CCSC)N(C)C(=O)[C@@H](N)CCC(=O)O)C(=O)N[C@@H](CC(C)C)C(=O)N[C@@H](CCC(N)=O)C(=O)N[C@@H](CCCNC(=N)N)C(=O)O (H-E[NMeM]RLSKFFRDFILQR-OH)	inactive	inactive	–	–	–
CC[C@H](C)[C@H](NC(=O)[C@H](Cc1ccccc1)NC(=O)[C@H](CC(=O)O)NC(=O)[C@H](CCCNC(=N)N)NC(=O)[C@H](Cc1ccccc1)NC(=O)[C@H](Cc1ccccc1)NC(=O)[C@H](CCCCN)NC(=O)[C@H](CO)NC(=O)[C@H](CC(C)C)NC(=O)[C@H](CCCNC(=N)N)NC(=O)[C@H](CCSC)NC(=O)[C@H](CCC(=O)O)NC)C(=O)N[C@@H](CC(C)C)C(=O)N[C@@H](CCC(N)=O)C(=O)N[C@@H](CCCNC(=N)N)C(=O)O (H-[NMeE]MRLSKFFRDFILQR-OH)	inactive	inactive	–	–	–
H-EMRISRIILDFLF-OH	–	–	–	–	78
H-EMRISRIILDFLFLRKK-OH	–	–	–	–	51
